Results published in ChEMBL document CHEMBL1147605, “Syntheses and biological evaluation of new fluoroquinolone antibacterials containing chiral oxiimino pyrrolidine” (Bioorg Med Chem Lett, 2004).
Values after ≈ are worked out from the molar mass of the structure shown.

How the values were obtained:
Enterococcus sp. = test: In vitro antibacterial activity against the Ofloxacin Resistant Enterococcus knothe 101; type: functional
Procedure, shortened: (§1)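 MICs by agar dilution following National Committee for Clinical Laboratory Standards recommendations; all strains obtained from Hoechst.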

Enterobacter cloacae = test: In vitro antibacterial activity against the Enterobacter cloacae 1321 E; type: functional
Escherichia coli [1] = test: In vitro antibacterial activity against the Escherichia coli 078; type: functional
Klebsiella = test: In vitro antibacterial activity against the Ofloxacin Resistant Klebsiella species 30-92; type: functional; procedure, shortened: as §1
Pseudomonas aeruginosa [2] = test: In vitro antibacterial activity against the Ofloxacin Resistant Pseudomonas aeruginosa 279II; type: functional; procedure, shortened: as §1
Pseudomonas aeruginosa [3] = test: In vitro antibacterial activity against the Pseudomonas aeruginosa 1592E; type: functional
Pseudomonas aeruginosa [4] = test: In vitro antibacterial activity against the Pseudomonas aeruginosa 1771M; type: functional
Salmonella typhimurium = test: In vitro antibacterial activity against the Salmonella Typhimurium; type: functional, Salmonella enterica subsp. enterica serovar Typhimurium; conditions: Salmonella enterica
[5] = system: Staphylococcus epidermidis; test: In vitro antibacterial activity against the Ofloxacin Resistant Staphylococcus epidermidis 291; type: functional; procedure, shortened: as §1
[6] = system: Staphylococcus epidermidis; test: In vitro antibacterial activity against the Ofloxacin Resistant Staphylococcus epidermidis 319; type: functional; procedure, shortened: as §1
Staphylococcus aureus [7] = test: In vitro antibacterial activity against the Ofloxacin Resistant Staphylococcus aureus 179; type: functional; procedure, shortened: as §1
Staphylococcus aureus [8] = test: In vitro antibacterial activity against the Ofloxacin Resistant Staphylococcus aureus 293; type: functional; procedure, shortened: as §1
Staphylococcus aureus [9] = test: In vitro antibacterial activity against the Ofloxacin Resistant Staphylococcus aureus 303; type: functional; procedure, shortened: as §1
Staphylococcus aureus [10] = test: In vitro antibacterial activity against the Methicillin-Resistant Staphylococcus aureus (MRSA) 690 E; type: functional; procedure, shortened: as §1
Staphylococcus aureus [11] = test: In vitro antibacterial activity against the Methicillin-Resistant Staphylococcus aureus (MRSA) 692 E; type: functional; procedure, shortened: as §1
Staphylococcus aureus [12] = test: In vitro antibacterial activity against the Methicillin-Resistant Staphylococcus aureus (MRSA) 697 E; type: functional; procedure, shortened: as §1
Staphylococcus aureus [13] = test: In vitro antibacterial activity against the Methicillin-Resistant Staphylococcus aureus (MRSA) 701 E; type: functional; procedure, shortened: as §1
Staphylococcus aureus [14] = test: In vitro antibacterial activity against the Methicillin-Resistant Staphylococcus aureus (MRSA) 705 E; type: functional; procedure, shortened: as §1
Staphylococcus aureus [15] = test: In vitro antibacterial activity against the Methicillin-Resistant Staphylococcus aureus (MRSA) 707 E; type: functional; procedure, shortened: as §1
Staphylococcus aureus [16] = test: In vitro antibacterial activity against the Staphylococcus aureus SG511; type: functional
Streptococcus pyogenes [17] = test: In vitro antibacterial activity against the Streptococcus pyogenes 308A; type: functional
Streptococcus pyogenes [18] = test: In vitro antibacterial activity against the Streptococcus pyogenes 77A; type: functional
Escherichia coli [19] = test: In vitro antibacterial activity against the Escherichia coli DC 2; type: functional
Staphylococcus aureus [20] = test: In vitro antibacterial activity against the Staphylococcus aureus 285; type: functional
HepG2 = test: Cytotoxicity was determined for the compound in HepG2 cell line; type: functional, cell-based; conditions: Homo sapiens
V79-4 = test: Cytotoxicity was determined for the compound in V79-4 cell line; type: functional, cell-based; conditions: Cricetulus griseus
[21] = Half-life period for the compound was determined in rats at 50 mg/kg dose; type: ADME, organism-based; parameters: dose 50 mg/kg; conditions: rat, in vivo
[22] = Plasma concentration for the compound was determined in rats at 50 mg/kg dose; type: ADME, organism-based; parameters: dose 50 mg/kg; conditions: rat
Procedure, shortened: (§2)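 Pharmacokinetics were measured in SD rats given 50mg/kg, reporting Cmax, Tmax, T1/2 and AUC.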

[23] = Time for maximum plasma concentration reached by compound was determined in rats at 50 mg/kg dose; type: ADME, organism-based; parameters: dose 50 mg/kg; conditions: rat; procedure, shortened: as §2
[24] = Maximum plasma concentration reached by compound was determined in rats at 50 mg/kg dose; type: ADME, organism-based; parameters: dose 50 mg/kg; conditions: rat; procedure, shortened: as §2

SMILES	MIC (Enterococcus sp.) [µg/mL]	MIC (Enterobacter cloacae) [µg/mL]	MIC (Escherichia coli [1]) [µg/mL]	MIC (Klebsiella) [µg/mL]	MIC (Pseudomonas aeruginosa [2]) [µg/mL]	MIC (Pseudomonas aeruginosa [3]) [µg/mL]	MIC (Pseudomonas aeruginosa [4]) [µg/mL]	MIC (Salmonella typhimurium) [µg/mL]	MIC [5] [µg/mL]	MIC [6] [µg/mL]	MIC (Staphylococcus aureus [7]) [µg/mL]	MIC (Staphylococcus aureus [8]) [µg/mL]	MIC (Staphylococcus aureus [9]) [µg/mL]	MIC (Staphylococcus aureus [10]) [µg/mL]	MIC (Staphylococcus aureus [11]) [µg/mL]	MIC (Staphylococcus aureus [16]) [µg/mL]	MIC (Streptococcus pyogenes [17]) [µg/mL]	MIC (Streptococcus pyogenes [18]) [µg/mL]	MIC (Escherichia coli [19]) [µg/mL]	MIC (Staphylococcus aureus [20]) [µg/mL]	further results
CO/N=C1\CN(c2nc3c(cc2F)c(=O)c(C(=O)O)cn3C2CC2)CC1(C)CN.Cl (stereo not drawn)	0.098	0.004	0.004	1.56	6.25	0.781	0.391	0.007	0.391	0.391	0.195	0.195	0.195	0.004	< 0.002	0.004	0.098	0.025	0.049	0.007	MIC (Staphylococcus aureus [12]): 0.007 µg/mL; MIC (Staphylococcus aureus [13]): 0.007 µg/mL; MIC (Staphylococcus aureus [14]): 0.013 µg/mL; MIC (Staphylococcus aureus [15]): < 0.002 µg/mL
N[C@@H]1[C@H]2CN(c3nc4c(cc3F)c(=O)c(C(=O)O)cn4-c3ccc(F)cc3F)C[C@@H]12 [TROVAFLOXACIN]	–	–	–	–	–	–	–	–	–	–	–	–	–	–	–	–	–	–	–	–	IC50 (HepG2): 11.2 µg/mL (≈ 26.8 µM); IC50 (V79-4): 3.77 µg/mL (≈ 9.05 µM)
CO/N=C1\CN(c2cc3c(cc2F)c(=O)c(C(=O)O)cn3C2CC2)CC1(C)CN.Cl (stereo not drawn)	–	0.013	0.013	–	–	0.781	0.391	0.013	–	–	–	–	–	–	–	0.007	0.098	0.013	0.025	0.013	–
CO/N=C1\CN(c2c(F)c(N)c3c(=O)c(C(=O)O)cn(C4CC4)c3c2F)C[C@@]1(C)CN.Cl	0.195	< 0.002	0.004	1.56	3.12	0.391	0.195	< 0.002	0.391	0.781	0.195	0.195	0.195	0.004	0.004	< 0.002	0.049	0.013	0.013	0.004	MIC (Staphylococcus aureus [12]): 0.004 µg/mL; MIC (Staphylococcus aureus [13]): 0.007 µg/mL; MIC (Staphylococcus aureus [14]): 0.007 µg/mL
CO/N=C1\CN(c2nc3c(cc2F)c(=O)c(C(=O)O)cn3C2CC2)CC1CN (stereo not drawn) [GEMIFLOXACIN]	0.098 (≈ 0.252 µM)	0.004 (≈ 0.0103 µM)	0.007 (≈ 0.018 µM)	0.781 (≈ 2.01 µM)	6.25 (≈ 16.1 µM)	0.391 (≈ 1 µM)	0.195 (≈ 0.501 µM)	0.004 (≈ 0.0103 µM)	1.56 (≈ 4.01 µM)	3.12 (≈ 8.03 µM)	0.781 (≈ 2.01 µM)	0.781 (≈ 2.01 µM)	0.781 (≈ 2.01 µM)	0.098 (≈ 0.252 µM)	0.049 (≈ 0.126 µM)	0.013 (≈ 0.0334 µM)	0.195 (≈ 0.501 µM)	0.025 (≈ 0.0642 µM)	0.025 (≈ 0.0642 µM)	0.025 (≈ 0.0642 µM)	half-life [21]: 2.12 h; AUC [22]: 25800 ng·h/mL; Tmax [23]: 1 h; Cmax [24]: 6630 ng/mL; IC50 (HepG2): 13.5 µg/mL (≈ 34.6 µM); MIC (Staphylococcus aureus [12]): 0.049 µg/mL (≈ 0.126 µM); MIC (Staphylococcus aureus [13]): 0.098 µg/mL (≈ 0.252 µM); MIC (Staphylococcus aureus [14]): 0.098 µg/mL (≈ 0.252 µM); MIC (Staphylococcus aureus [15]): 0.025 µg/mL (≈ 0.0642 µM); IC50 (V79-4): 10.1 µg/mL (≈ 25.9 µM)
CO/N=C1\CN(c2c(F)cc3c(=O)c(C(=O)O)cn(C4CC4)c3c2F)CC1(C)CN.Cl (stereo not drawn)	–	0.013	0.025	–	–	1.56	0.781	0.025	–	–	–	–	–	–	–	0.013	0.098	0.025	0.049	0.013	–
CO/N=C1\CN(c2c(F)c(N)c3c(=O)c(C(=O)O)cn(C4CC4)c3c2F)C[C@]1(C)CN.Cl	0.013	< 0.002	< 0.002	0.781	3.12	0.391	0.195	< 0.002	0.049	0.025	0.013	0.013	0.013	< 0.002	< 0.002	< 0.002	0.004	< 0.002	< 0.002	–	half-life [21]: 6.94 h; AUC [22]: 68800 ng·h/mL; Tmax [23]: 1 h; Cmax [24]: 6670 ng/mL; IC50 (HepG2): 11.6 µg/mL; MIC (Staphylococcus aureus [12]): < 0.002 µg/mL; MIC (Staphylococcus aureus [13]): < 0.002 µg/mL; MIC (Staphylococcus aureus [14]): < 0.002 µg/mL; MIC (Staphylococcus aureus [15]): < 0.002 µg/mL; IC50 (V79-4): 0.21 µg/mL
